From ChEMBL document CHEMBL4043093, “2-Oxo-3, 4-dihydropyrimido[4, 5-d]pyrimidinyl derivatives as new irreversible pan fibroblast growth factor receptor (FGFR) inhibitors” (Eur J Med Chem, 2017) come the findings set out here.

Experiment [1] addresses Receptor-interacting serine/threonine-protein kinase 4 (Homo sapiens) (UniProt P57078). The experiment is described as follows: Inhibition of wild-type human partial length RIPK4 (M1 to V303 residues) expressed in HEK293 cells assessed as residual activity at 1000 nM after 30 mins by Kinomescan method relative to control. It is filed as cell-based.
Experiment [2] has as its target Dual specificity mitogen-activated protein kinase kinase 7 (Homo sapiens) (UniProt O14733). Briefly: Inhibition of wild-type human full length MKK7 (M1 to R419 residues) expressed in HEK293 cells assessed as residual activity at 1000 nM after 30 mins by Kinomescan method relative to control. It is filed as cell-based. In outline:
(§1)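 Single-concentration screen at 1 µM across a 456-kinase KINOMEscan panel. The read-out is Percent Control for each kinase.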

Experiment [3] concerns the target Serine/threonine-protein kinase Sgk1 (Homo sapiens) (UniProt O00141). Briefly: Inhibition of wild-type human partial length SGK (I60 to L431 residues) expressed in HEK293 cells assessed as residual activity at 1000 nM after 30 mins by Kinomescan method relative to control. The class given is cell-based.
In experiment [4] the target is Mitogen-activated protein kinase kinase kinase kinase 3 (Homo sapiens) (UniProt Q8IVH8). The experiment is described as follows: Inhibition of wild-type human partial length MAP4K3 (M1 to D301 residues) expressed in Escherichia coli BL21 assessed as residual activity at 1000 nM after 30 mins by Kinomescan method relative to control.
For experiment [5], the target named is Proto-oncogene tyrosine-protein kinase ROS (Homo sapiens) (UniProt P08922). The experiment is described as follows: Inhibition of wild-type human partial length ROS1 (A1921 to N2240 residues) expressed in Escherichia coli BL21 assessed as residual activity at 1000 nM after 30 mins by Kinomescan method relative to control.
Experiment [6] addresses Mitogen-activated protein kinase kinase kinase 15 (Homo sapiens) (UniProt Q6ZN16). The experiment is described as follows: Inhibition of wild-type human partial length MAP3K15 (T625 to L932 residues) expressed in HEK293 cells assessed as residual activity at 1000 nM after 30 mins by Kinomescan method relative to control. The class given is cell-based.
Experiment [7] has as its target Wee1-like protein kinase (Homo sapiens) (UniProt P30291). The experiment is described as follows: Inhibition of wild-type human partial length WEE1 (M291 to K575 residues) expressed in Escherichia coli BL21 assessed as residual activity at 1000 nM after 30 mins by Kinomescan method relative to control.
The target in experiment [8] is Serine/threonine-protein kinase Nek11 (Homo sapiens) (UniProt Q8NG66). Briefly: Inhibition of wild-type human partial length NEK11 (M1 to E313 residues) expressed in HEK293 cells assessed as residual activity at 1000 nM after 30 mins by Kinomescan method relative to control. It is filed as cell-based.
Experiment [9] deals with Serine/threonine-protein kinase VRK2 (Homo sapiens) (UniProt Q86Y07). The experiment is described as follows: Inhibition of wild-type human partial length VRK2 (M1 to T336 residues) expressed in HEK293 cells assessed as residual activity at 1000 nM after 30 mins by Kinomescan method relative to control. The class given is cell-based.
In experiment [10] the target is Ephrin type-A receptor 6 (Homo sapiens) (UniProt Q9UF33). The experiment is described as follows: Inhibition of wild-type human partial length EPHA6 (Y700 to E1046 residues) expressed in Escherichia coli BL21 assessed as residual activity at 1000 nM after 30 mins by Kinomescan method relative to control.
The target of experiment [11] is Ephrin type-B receptor 1 (Homo sapiens) (UniProt P54762). Briefly: Inhibition of wild-type human partial length EPHB1 (P589 to T911 residues) expressed in Escherichia coli BL21 assessed as residual activity at 1000 nM after 30 mins by Kinomescan method relative to control.
In experiment [12] the target is Phosphatidylinositol 4-phosphate 3-kinase C2 domain-containing subunit beta (Homo sapiens) (UniProt O00750). The experiment is described as follows: Inhibition of wild-type human partial length PIK3C2B (M1 to L1634 residues) expressed in HEK293 cells assessed as residual activity at 1000 nM after 30 mins by Kinomescan method relative to control. It is filed as cell-based.

In experiment [13] the target is Mitogen-activated protein kinase 14 (Homo sapiens) (UniProt Q16539). Briefly: Inhibition of wild-type human full length p38-alpha (M1 to S360 residues) expressed in Escherichia coli BL21 assessed as residual activity at 1000 nM after 30 mins by Kinomescan method relative to control.
Experiment [14] concerns the target MAP kinase-activated protein kinase 2 (Homo sapiens) (UniProt P49137). The experiment is described as follows: Inhibition of wild-type human partial length MAPKAPK2 (V48 to D345 residues) expressed in Escherichia coli BL21 assessed as residual activity at 1000 nM after 30 mins by Kinomescan method relative to control.
The target of experiment [15] is Focal adhesion kinase 1 (Homo sapiens) (UniProt Q05397). Briefly: Inhibition of wild-type human partial length FAK (D402 to R696 residues) expressed in Escherichia coli BL21 assessed as residual activity at 1000 nM after 30 mins by Kinomescan method relative to control.
The target of experiment [16] is Myosin-IIIa (Homo sapiens) (UniProt Q8NEV4). Briefly: Inhibition of wild-type human partial length MYO3A (M1 to K338 residues) expressed in Escherichia coli BL21 assessed as residual activity at 1000 nM after 30 mins by Kinomescan method relative to control.
In experiment [17] the target is Mitogen-activated protein kinase kinase kinase 14 (Homo sapiens) (UniProt Q99558). The experiment is described as follows: Inhibition of wild-type human partial length NIK (L318 to P947 residues) expressed in HEK293 cells assessed as residual activity at 1000 nM after 30 mins by Kinomescan method relative to control. The class given is cell-based.
In experiment [18] the target is Megakaryocyte-associated tyrosine-protein kinase (Homo sapiens) (UniProt P42679). The experiment is described as follows: Inhibition of wild-type human full length CTK (M43 to P508 residues) expressed in HEK293 cells assessed as residual activity at 1000 nM after 30 mins by Kinomescan method relative to control. The class given is cell-based. The method, boiled down: as §1

Experiment [19] deals with Cyclin-dependent kinase 11B (Homo sapiens) (UniProt P21127). Briefly: Inhibition of wild-type human partial length CDK11 (M1 to N360 residues) expressed in Escherichia coli BL21 assessed as residual activity at 1000 nM after […] by Kinomescan method relative to control.
Experiment [20] addresses Interleukin-1 receptor-associated kinase 3 (Homo sapiens) (UniProt Q9Y616). The experiment is described as follows: Inhibition of wild-type human partial length IRAK3 (V147 to E596 residues) expressed in Escherichia coli BL21 assessed as residual activity at 1000 nM after 30 mins by Kinomescan method relative to control.
The target of experiment [21] is Microtubule-associated serine/threonine-protein kinase 1 (Homo sapiens) (UniProt Q9Y2H9). Briefly: Inhibition of wild-type human partial length MAST1 (S346 to V730 residues) expressed in HEK293 cells assessed as residual activity at 1000 nM after 30 mins by Kinomescan method relative to control. The class given is cell-based.
Experiment [22] has as its target Mitogen-activated protein kinase 4 (Homo sapiens) (UniProt P31152). Briefly: Inhibition of wild-type human partial length ERK4 (M1 to L365 residues) expressed in Escherichia coli BL21 assessed as residual activity at 1000 nM after 30 mins by Kinomescan method relative to control.
The target of experiment [23] is Serine/threonine-protein kinase DCLK2 (Homo sapiens) (UniProt Q8N568). The experiment is described as follows: Inhibition of wild-type human partial length DCAMKL2 (K273 to V664 residues) expressed in Escherichia coli BL21 assessed as residual activity at 1000 nM after 30 mins by Kinomescan method relative to control.

Chain of Phosphatidylinositol 4-phosphate 3-kinase C2 domain-containing subunit beta (Homo sapiens) (O00750 whole entry, the tested form may be a part): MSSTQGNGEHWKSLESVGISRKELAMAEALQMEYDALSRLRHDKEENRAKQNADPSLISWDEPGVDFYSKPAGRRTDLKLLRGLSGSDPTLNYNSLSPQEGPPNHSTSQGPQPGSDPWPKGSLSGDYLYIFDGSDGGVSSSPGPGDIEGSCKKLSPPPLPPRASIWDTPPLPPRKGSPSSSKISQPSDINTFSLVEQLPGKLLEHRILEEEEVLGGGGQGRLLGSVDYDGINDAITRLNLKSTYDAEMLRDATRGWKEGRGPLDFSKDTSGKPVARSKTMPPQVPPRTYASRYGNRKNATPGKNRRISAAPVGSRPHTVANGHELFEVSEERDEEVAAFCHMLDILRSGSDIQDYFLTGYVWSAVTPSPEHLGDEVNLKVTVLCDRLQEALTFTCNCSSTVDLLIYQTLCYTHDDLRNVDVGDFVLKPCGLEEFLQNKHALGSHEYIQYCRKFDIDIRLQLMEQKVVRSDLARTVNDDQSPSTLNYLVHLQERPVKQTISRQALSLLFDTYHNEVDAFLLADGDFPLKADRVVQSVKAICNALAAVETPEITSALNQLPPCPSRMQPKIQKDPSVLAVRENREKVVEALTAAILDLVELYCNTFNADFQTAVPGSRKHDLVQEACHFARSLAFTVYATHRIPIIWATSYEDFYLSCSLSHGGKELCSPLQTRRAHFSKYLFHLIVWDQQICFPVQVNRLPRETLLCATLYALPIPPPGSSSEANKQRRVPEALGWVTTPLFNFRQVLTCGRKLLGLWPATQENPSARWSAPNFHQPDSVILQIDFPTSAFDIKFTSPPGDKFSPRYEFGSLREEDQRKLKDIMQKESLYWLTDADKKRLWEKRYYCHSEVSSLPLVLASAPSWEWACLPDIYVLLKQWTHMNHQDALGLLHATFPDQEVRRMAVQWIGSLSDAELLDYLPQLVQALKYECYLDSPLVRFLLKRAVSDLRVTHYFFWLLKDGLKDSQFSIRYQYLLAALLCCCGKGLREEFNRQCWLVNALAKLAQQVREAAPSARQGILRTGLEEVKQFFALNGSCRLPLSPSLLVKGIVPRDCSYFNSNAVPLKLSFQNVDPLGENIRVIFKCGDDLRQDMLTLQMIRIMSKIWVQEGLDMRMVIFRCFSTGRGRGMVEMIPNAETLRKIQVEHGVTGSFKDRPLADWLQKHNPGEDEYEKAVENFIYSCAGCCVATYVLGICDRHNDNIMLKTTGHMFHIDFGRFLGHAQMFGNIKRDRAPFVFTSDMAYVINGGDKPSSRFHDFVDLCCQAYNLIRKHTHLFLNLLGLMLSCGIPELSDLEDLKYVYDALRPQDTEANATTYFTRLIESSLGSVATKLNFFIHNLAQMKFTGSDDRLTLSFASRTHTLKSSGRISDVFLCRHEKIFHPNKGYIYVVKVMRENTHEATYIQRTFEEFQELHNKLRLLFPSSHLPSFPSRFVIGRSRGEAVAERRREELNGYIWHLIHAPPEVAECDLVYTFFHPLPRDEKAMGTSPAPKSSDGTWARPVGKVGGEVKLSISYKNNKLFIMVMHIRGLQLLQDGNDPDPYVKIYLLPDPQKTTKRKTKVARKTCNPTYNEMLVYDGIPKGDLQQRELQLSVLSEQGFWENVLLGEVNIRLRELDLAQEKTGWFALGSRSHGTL
Chain of Ephrin type-A receptor 6 (Homo sapiens) (Q9UF33 whole entry, the tested form may be a part): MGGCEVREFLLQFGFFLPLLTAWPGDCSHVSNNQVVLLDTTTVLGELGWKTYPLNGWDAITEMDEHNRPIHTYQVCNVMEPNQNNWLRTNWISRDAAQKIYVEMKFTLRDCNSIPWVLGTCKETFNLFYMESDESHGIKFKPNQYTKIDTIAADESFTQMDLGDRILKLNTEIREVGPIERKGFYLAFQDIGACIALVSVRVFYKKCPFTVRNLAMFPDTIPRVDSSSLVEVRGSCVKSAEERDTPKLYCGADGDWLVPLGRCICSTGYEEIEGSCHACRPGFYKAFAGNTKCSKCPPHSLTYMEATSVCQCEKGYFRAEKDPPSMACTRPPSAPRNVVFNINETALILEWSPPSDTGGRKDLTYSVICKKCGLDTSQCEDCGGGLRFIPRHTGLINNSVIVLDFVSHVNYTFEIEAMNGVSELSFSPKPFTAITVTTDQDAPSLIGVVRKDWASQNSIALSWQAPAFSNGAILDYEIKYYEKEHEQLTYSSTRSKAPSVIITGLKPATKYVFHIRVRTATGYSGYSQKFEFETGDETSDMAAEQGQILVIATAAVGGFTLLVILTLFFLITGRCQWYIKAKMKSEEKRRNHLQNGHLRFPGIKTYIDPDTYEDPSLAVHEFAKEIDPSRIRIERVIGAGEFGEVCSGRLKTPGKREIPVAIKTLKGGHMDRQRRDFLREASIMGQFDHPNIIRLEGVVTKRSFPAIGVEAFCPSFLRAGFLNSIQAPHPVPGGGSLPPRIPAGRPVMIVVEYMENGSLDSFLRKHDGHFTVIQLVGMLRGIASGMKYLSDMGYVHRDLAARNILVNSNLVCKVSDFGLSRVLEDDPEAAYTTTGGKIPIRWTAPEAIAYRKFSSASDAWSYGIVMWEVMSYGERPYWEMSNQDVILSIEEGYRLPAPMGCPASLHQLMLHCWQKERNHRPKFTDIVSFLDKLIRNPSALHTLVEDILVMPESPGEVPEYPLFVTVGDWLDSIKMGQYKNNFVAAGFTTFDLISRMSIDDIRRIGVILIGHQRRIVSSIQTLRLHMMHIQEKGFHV
Chain of Serine/threonine-protein kinase VRK2 (Homo sapiens) (Q86Y07 whole entry, the tested form may be a part): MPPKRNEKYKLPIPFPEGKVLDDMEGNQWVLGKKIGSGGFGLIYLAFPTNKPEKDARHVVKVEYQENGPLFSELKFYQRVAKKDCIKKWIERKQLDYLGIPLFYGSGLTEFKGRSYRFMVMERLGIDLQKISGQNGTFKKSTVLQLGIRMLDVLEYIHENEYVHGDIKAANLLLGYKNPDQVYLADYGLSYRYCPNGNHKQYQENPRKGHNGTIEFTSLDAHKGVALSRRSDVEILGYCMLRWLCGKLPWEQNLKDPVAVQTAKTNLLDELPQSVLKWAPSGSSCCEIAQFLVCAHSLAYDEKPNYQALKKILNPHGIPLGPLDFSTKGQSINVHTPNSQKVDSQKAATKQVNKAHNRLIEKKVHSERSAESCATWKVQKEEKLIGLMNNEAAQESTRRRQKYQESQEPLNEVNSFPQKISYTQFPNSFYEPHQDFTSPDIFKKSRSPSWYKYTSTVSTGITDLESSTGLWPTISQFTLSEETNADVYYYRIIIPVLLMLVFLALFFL
Chain of Mitogen-activated protein kinase kinase kinase kinase 3 (Homo sapiens) (Q8IVH8 whole entry, the tested form may be a part): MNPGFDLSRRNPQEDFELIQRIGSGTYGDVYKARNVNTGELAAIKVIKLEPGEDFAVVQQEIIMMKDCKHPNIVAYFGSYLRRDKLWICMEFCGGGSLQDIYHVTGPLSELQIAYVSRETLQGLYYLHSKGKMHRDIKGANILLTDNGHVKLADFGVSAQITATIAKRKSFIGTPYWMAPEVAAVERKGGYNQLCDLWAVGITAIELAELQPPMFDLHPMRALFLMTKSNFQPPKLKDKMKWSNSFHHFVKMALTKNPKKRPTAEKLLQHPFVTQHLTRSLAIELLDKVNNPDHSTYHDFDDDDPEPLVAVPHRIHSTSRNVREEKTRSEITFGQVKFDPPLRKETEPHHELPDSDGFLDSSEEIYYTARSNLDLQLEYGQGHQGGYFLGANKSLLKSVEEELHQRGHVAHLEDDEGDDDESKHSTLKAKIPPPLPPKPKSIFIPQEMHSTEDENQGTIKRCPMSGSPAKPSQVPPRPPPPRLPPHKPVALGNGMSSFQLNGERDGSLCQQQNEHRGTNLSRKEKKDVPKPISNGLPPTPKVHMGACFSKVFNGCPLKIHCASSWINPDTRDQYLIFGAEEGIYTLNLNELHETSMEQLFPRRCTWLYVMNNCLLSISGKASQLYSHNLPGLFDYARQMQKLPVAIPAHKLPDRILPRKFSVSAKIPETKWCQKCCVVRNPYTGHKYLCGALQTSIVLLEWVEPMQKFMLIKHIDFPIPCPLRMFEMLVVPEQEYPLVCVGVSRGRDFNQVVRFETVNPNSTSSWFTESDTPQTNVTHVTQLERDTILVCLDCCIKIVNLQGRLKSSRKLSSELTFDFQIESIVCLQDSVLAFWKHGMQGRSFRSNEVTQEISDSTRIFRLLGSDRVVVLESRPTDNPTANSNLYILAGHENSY
Chain of Cyclin-dependent kinase 11B (Homo sapiens) (P21127 whole entry, the tested form may be a part): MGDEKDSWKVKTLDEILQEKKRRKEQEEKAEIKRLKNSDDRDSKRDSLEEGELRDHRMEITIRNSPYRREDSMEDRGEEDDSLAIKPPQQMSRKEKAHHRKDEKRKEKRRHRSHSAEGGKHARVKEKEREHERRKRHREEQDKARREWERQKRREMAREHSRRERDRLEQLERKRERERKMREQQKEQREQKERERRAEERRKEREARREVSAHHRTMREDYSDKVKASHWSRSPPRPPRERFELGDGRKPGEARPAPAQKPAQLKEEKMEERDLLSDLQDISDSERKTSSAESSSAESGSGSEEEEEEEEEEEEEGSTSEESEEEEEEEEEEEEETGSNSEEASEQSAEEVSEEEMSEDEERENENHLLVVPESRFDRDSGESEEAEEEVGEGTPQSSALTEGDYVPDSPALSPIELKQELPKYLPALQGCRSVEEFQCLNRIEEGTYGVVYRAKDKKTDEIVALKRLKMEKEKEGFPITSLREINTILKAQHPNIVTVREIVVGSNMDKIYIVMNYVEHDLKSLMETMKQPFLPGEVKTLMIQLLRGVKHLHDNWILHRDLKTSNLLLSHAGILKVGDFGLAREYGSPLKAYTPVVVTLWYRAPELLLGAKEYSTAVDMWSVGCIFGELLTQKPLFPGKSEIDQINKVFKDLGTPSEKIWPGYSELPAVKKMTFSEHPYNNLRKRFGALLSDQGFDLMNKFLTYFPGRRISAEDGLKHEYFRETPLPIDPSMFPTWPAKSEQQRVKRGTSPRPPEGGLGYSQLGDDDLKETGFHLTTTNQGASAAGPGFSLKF

With `COc1cc(OC)c(Cl)c(N2Cc3cnc(Nc4ccc(F)cc4)nc3N(C3CCN(C(=O)/C=C/CN(C)C)CC3)C2=O)c1Cl`, the Activity in [1] was determined as 100%; in experiment [2], 100%; in [3], 100%; in experiment [4] it was 88%; in experiment [5], 95%; in experiment [6], 100%. The Activity in experiment [7] is 100%; in experiment [8], 100%; in [9], 100%; in experiment [10], 100%; in experiment [11], 100%; in experiment [12], 89%. Moreover, the Activity in experiment [13] came to 98%; in [14], 99%; in experiment [15], 78%; in experiment [16], 96%; in experiment [17] it was 93%; in experiment [18] it was 100%. Moreover, the Activity in [19] was determined as 79%; in experiment [20] it was 100%; in experiment [21], 90%; in experiment [22], 94%; in experiment [23], 73%.
